# A selection: hits, their analogues and other compounds. The true share with any hit is near 2.3%.
# CD11b adhes inh – blocks human CD11b/CD18 adhesion to fibrinogen | K562 CD11b/CD18 adhesion to fibrinogen, ATPlite luminescence; Mn2+ added to activate the integrin | P05107+P11215 | inhibition, % at 10 µM | 0.54% of 93,000 active;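 active = primary inhibition of 50% or more at 10 µM, then 40% or more on retest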
# Target sequence (P05107 whole entry, looked up, other chains not shown): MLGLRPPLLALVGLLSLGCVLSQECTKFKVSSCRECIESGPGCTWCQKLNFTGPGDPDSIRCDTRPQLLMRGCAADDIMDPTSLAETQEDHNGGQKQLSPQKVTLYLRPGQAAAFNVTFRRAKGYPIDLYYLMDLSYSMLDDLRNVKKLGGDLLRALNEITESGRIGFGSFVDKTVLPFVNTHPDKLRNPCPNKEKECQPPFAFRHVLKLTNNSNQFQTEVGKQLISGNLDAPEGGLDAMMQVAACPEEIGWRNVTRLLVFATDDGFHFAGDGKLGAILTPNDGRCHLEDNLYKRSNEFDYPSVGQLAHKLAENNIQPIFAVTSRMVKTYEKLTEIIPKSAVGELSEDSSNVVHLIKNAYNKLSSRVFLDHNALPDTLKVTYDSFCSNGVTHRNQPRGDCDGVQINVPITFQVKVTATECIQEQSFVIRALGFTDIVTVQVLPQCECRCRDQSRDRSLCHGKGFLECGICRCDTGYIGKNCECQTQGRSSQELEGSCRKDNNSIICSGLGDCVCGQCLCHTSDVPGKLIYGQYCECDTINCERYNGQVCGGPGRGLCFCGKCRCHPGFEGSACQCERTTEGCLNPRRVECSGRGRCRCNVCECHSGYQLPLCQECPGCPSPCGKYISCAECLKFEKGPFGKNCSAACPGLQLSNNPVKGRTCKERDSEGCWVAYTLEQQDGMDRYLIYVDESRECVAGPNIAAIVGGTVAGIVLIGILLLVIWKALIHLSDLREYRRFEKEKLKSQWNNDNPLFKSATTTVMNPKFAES
# Mac1 fbg enh – enhancers of human CD11b/CD18 binding to fibrinogen. P05107+P11215. K562 CD11b/CD18 adhesion to fibrinogen, ATPlite luminescence. activation, % at 10 µM. 0.07% of 93,000 active. AID 1499;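 active = 10 µM primary screen giving 50% or more activity, confirmed by 40% or more on retest at that dose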
# Ecoli WT expand – E. coli BW25113 growth inhibition, expanded screen. OD600 absorbance. growth inhibition, % at 100 µM. 0.15% of 98,000 active. AID 710;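 active = growth inhibition above about 50% at one test dose, limit read from the data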;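 note: growth measured after 20 h incubation at 37 °C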
# tolC growth inh – E. coli tolC mutant growth inhibition | E. coli BW25113 tolC mutant growth, OD615 | AID 573 | growth inhibition, % at 10 µM (by protocol) | 2.2% of 65,000 active;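 active = growth inhibition at or above a cutoff equal to the mean over every tested compound plus 3 SD, cut at about 60% in these data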;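 note: growth measured after 20 h incubation at 37 °C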
#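 Test system – E. coli BW25113 ΔtolC::kan, tolC deletion mutant strain · Detection – OD at 615 nm · Buffer or medium – LB with kanamycin 50 µg/mL · Times – 20 h compound exposure of bacteria at 37 °C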
# Pyk2 oligo antag – antagonists of human Pyk2 oligomerization. Q14289. 0.83% of 99,000 active. Q293 cells, Pyk2 FERM NanoBiT luminescence; hits give low values. z-score (the deposit names both 25 µM and 10 µM);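 active = Z-score of -3 or lower, scaled per plate to the spread of control and sample wells; inactive = z-score above -3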;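 note: negative z-score means lost luminescence so less FERM oligomerization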
# * = called active by the depositor; nt = not tested or not shown.
SMILES,CD11b adhes inh,Mac1 fbg enh,Ecoli WT expand,tolC growth inh,Pyk2 oligo antag
CCc1ccc(NC(=O)C2(c3ccccc3)CC2(Cl)Cl)cc1 (stereo unspecified),nt,nt,-7,nt,-3.1*
Cc1cccc(NC(=S)N2CCC(C(=O)c3ccc(F)cc3)CC2)c1C,6,-2,-1,nt,-0.18
Cc1ccc(-n2c3c(c(=O)[nH]c2=O)C(C(F)(F)F)(C(F)(F)F)NC(=O)N3)cc1,nt,nt,-3,nt,-0.73
Cn1nc(-c2ccccc2)c(-c2nc(-c3cccc(Cl)c3)no2)c1Cl,0,-1,-5,nt,3.3
Cc1ccc(S(=O)(=O)Nc2nc3ccccc3nc2NCc2ccco2)cc1,nt,nt,0,20,0.7
CCOC(=O)C1CCN(Cc2cn[nH]c2-c2ccc(C)cc2)CC1,22,-7,11,92*,0.75
COc1cc(C2c3c(n[nH]c3C)C(=O)N2c2ccc(Br)cc2)ccc1O (stereo unspecified),nt,nt,10,13,-1.7
Nc1nc(SCc2nc(-c3ccccc3)no2)[nH]c(=O)c1-c1ccccc1,-7,-4,8,nt,1.5
Cc1ccc(OCC(=O)Nc2oc(-c3ccccc3)c(-c3ccccc3)c2C#N)cc1,nt,nt,nt,nt,-1.3
COc1ccc(Cn2c(-c3ccco3)nc3oc4cc(OC)ccc4c(=O)c3c2=O)cc1,-7,4,-23,86*,1.3
COc1ccccc1NC(=O)c1cc(Sc2nncn2C)nc2ccccc12,0,-1,1,7,-0.81
O=C(C1CCN(Cc2cc(Cl)ccc2O)CC1)N1CCN(Cc2ccccc2)CC1,nt,nt,4,95*,0.77
Fc1ccc(-n2nnnc2-c2cnc(-c3cccs3)nc2C(F)(F)F)cc1,37,-8,-7,nt,-3.7*
Oc1ccc(N2CCN(C(c3ccccn3)c3nnnn3C3CCCC3)CC2)cc1 (stereo unspecified),nt,nt,nt,nt,-0.39
Cc1onc(-c2ccccc2)c1C(=O)Nc1nc2c(s1)C(=O)CC(C)(C)C2,-18,7,-5,nt,-3.8*
CCSc1nnc(-c2cccnc2)n1-c1ccc(Cl)c(C)c1,-8,0,-3,nt,0.4
CCC(=O)Nc1ccc(-c2nnc(SCC(=O)NCC3CCCO3)n2C)cc1 (stereo unspecified),-4,2,nt,5,nt
CC(=O)c1ccc(Nc2nc(NCCO)nc(OC(C(F)(F)F)C(F)(F)F)n2)cc1,nt,nt,nt,nt,-3.3*
O=C1CC(c2ccc(Cl)c(Cl)c2)CC(O)=C1C=NCCN1CCNCC1 (stereo unspecified),2,-2,-1,7,nt
CCCN1C(=O)/C(=C/C=C2\N(CC)c3ccccc3C2(C)C)SC1=S,4,2,-9,nt,-3*
CC(=O)C1=C(C)NC(SCC(=O)c2ccccc2)=C(C#N)C1c1ccco1 (stereo unspecified),-8,-1,-12,26,nt
CCn1c(=O)c2cc(C(=O)N3CCN(C(=O)c4ccco4)CC3)sc2c2ccccc21,nt,nt,nt,98*,nt
CN(Cc1ccccc1)S(=O)(=O)c1ccc(NC(=S)NC(=O)C2CCCCC2)cc1,22,-4,nt,nt,nt
CCOC(=O)C1=C(N)Oc2ccc3ccccc3c2C1c1cccnc1 (stereo unspecified),nt,nt,nt,nt,-3.1*
CCOc1cccc(-c2nc3cc(C)ccc3o2)c1,7,-3,0,100*,0.33
SMILES,CD11b adhes inh,Mac1 fbg enh,Ecoli WT expand,tolC growth inh,Pyk2 oligo antag
Cc1c(Cc2ccccc2)sc(NC(=O)/C=C/c2cccc3ccccc23)c1C(N)=O,-9,39,nt,nt,nt
c1ccc(-c2nc(-n3ccnc3)nc(-n3ccnc3)n2)cc1,6,3,-6,39,-1.7
Clc1ccc(OCCSc2nnnn2C2CCCCC2)cc1,12,2,1,nt,0.67
CN(Cc1ccccc1)S(=O)(=O)c1ccc(C(=O)Nc2nnc(C3CC3)o2)cc1,-5,7,-1,100*,-2.1
CCCc1cc(C(=O)OC)c(NC(=O)c2cc(C)on2)s1,nt,nt,nt,nt,-1.4
Cc1ccc(C(=O)Nc2ccc3c(c2)CCC3)o1,-20,-6,5,22,0.27
Cc1ccc(NC(=O)C2(c3ccccc3)CC2(Cl)Cl)cc1C (stereo unspecified),nt,nt,-1,nt,-3.2*
CCN(CC)CCN(Cc1cc2cc3c(cc2[nH]c1=O)OCCO3)C(=O)NC1CCCCC1,-1,0,7,9,-0.43
Oc1ccc2ccccc2c1/C=N/c1nc2c(s1)CCCC2,6,-3,13,nt,0.71
Cc1oc(=O)c(NC(=O)c2cccc(Cl)c2)cc1C(=O)c1ccccc1,nt,nt,-11,nt,-1.5
Cc1ccc(/C=C/C(=O)c2cc(Br)ccc2OC(=O)c2ccco2)cc1,-10,3,-15,nt,-0.92
CC(C)(C)C(=O)Nc1cc2nn(-c3ccccc3)nc2cc1Cl,99*,-14,7,nt,-0.99
COc1ccccc1N1CCN(C(=O)Cc2cccs2)CC1,-2,2,3,1,1.1
CCOC(=O)c1c2c(n(C)c1C)C(=O)C(=O)c1ccc(Br)cc1-2,nt,nt,nt,nt,-3.5*
O=C(O)c1cccc(CSc2nc(-c3ccc(Cl)cc3)cc(C(F)(F)F)n2)c1,75*,-3,7,nt,-0.88
COc1cc2c(cc1NC(=O)CSc1nc3ccccc3[nH]1)oc1ccccc12,-16,-4,-12,nt,-1.1
CC(C)(C)NC(=O)C(c1ccco1)N(C(=O)Cn1nnc(-c2ccc(F)cc2)n1)c1ccccc1F (stereo unspecified),-33,3,0,71*,-1.4
COc1ccc(N(Cc2ccccc2)S(=O)(=O)c2cccc(C(=O)NC3=NCCS3)c2)cc1,nt,nt,-10,nt,-3.3*
COc1ccc(OCC(O)CNc2ccc(Br)cc2)cc1 (stereo unspecified),9,0,31,73*,-0.56
CCOC(=O)C(C(=O)OCC)C(Nc1ccc(Br)cc1)c1ccccc1 (stereo unspecified),-10,-4,10,nt,-0.81
N#C/C(=C\c1ccco1)Sc1nc2ccccc2s1,23,-1,-14,96*,-0.64
Clc1ccc(Sc2cc(Cl)c(-c3ccccc3)nn2)cc1,nt,nt,-29,nt,-3.4*
[N-]=[N+]=CC(=O)c1ccnc(C(=O)C=[N+]=[N-])c1,-13,0,55*,8,1.5
CC(C)c1ccc(-c2nc(N3CCCCCC3)nc3n[nH]c(N)c23)cc1,19,3,-1,nt,-4.3*
Cc1cc(=O)oc2c1ccc1oc(/C(=N/O)c3ccccc3)c(C)c12,nt,nt,23,63*,-3.7*
SMILES,CD11b adhes inh,Mac1 fbg enh,Ecoli WT expand,tolC growth inh,Pyk2 oligo antag
CCOC(=O)c1cccc2c1-c1ccccc1/C2=N/O,18,13,3,100*,-2.4
N#Cc1nc(-c2ccc(OCc3ccccc3Cl)cc2)oc1NCCCn1ccnc1,nt,7,11,100*,nt
Cc1ccc2nc(N3CC(=O)Nc4ccccc43)nc(-c3ccccc3)c2c1,-18,42,nt,nt,nt
COc1ccc(-c2cnnc(N/N=C/C(C)=C/c3ccccc3)n2)cc1,-11,51,nt,nt,nt
CCOC(=O)Cn1c(-c2cccnc2Cl)nc2cc(C)c(C)cc21,-4,-5,-3,nt,-0.84
COc1ccc(CNC(=O)c2cc(-c3ccco3)on2)cc1,nt,nt,-8,-23,0.27
O=C(NC(=S)Nc1cccc(Cl)c1N1CCCC1)c1ccc(-c2cccc([N+](=O)[O-])c2)o1,4,2,-12,nt,0.61

# Assay outcomes deposited in PubChem BioAssay by several laboratories.
